Compound activity (PubChem BioAssay)
bCat KO growth – beta-catenin-lacking colon tumor cell growth suppression. HCT116 beta-catenin knockout viability, CellTiter-Glo, 60 h; active compounds read low. viability, % at 10 µM. 140,000 tested, 1.5% active. AID 818;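 active means viability at or under a set limit, the compound median less 4 SD, cut at about 6% in these data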;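 further: 0% = Hyamine 1622 control at 20 µM and 100% = untreated cell control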
Lmaj promast – Leishmania major promastigote growth inhibition; Leishmania major promastigotes, resazurin fluorescence viability; inhibition, % at 10 µM; 200,000 tested, 9% active; AID 1063; in the data active means inhibition above about 50%;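 further: promastigotes grown with compound for 44 hours at 28 °C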
PMI activator – phosphomannose isomerase (human) activation | AID 1214 | purified human PMI, coupled resazurin fluorescence, 20 min; active compounds read high; 1 = vehicle control, 0 substrate-free wells | activation factor at 20 µM | P34949 | 190,000 tested, 0.005% active;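 active means activation factor of 2 or more at 20 µM, relative to plate controls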
Target sequence (P34949 whole entry, looked up): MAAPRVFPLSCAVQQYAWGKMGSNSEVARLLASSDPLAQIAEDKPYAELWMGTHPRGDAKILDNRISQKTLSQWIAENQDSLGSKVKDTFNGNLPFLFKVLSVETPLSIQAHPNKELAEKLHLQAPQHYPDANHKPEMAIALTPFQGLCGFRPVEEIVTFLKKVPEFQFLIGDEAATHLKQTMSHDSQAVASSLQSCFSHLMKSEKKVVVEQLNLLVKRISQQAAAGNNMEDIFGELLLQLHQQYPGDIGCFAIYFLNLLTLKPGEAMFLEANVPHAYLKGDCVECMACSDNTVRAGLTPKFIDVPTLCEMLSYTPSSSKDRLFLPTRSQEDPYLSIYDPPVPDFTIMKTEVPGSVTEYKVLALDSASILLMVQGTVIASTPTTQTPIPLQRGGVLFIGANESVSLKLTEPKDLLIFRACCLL
HCT116 PTEN-null – PTEN-deleted cell growth suppression; 140,000 tested, 1.2% active; HCT116 PTEN-null viability, CellTiter-Glo, 60 h; active compounds read low; AID 827; viability, % at 10 µM;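 active means viability at or below a set limit, 4 SD under the median of all tested compounds, cut at about 3.7% in these data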;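 further: PTEN knockout HCT116 line with beta catenin targeted HCT116 as companion control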
PMI act hi M6P – activators of human phosphomannose isomerase at near-saturating mannose 6-phosphate; 190,000 tested, 0.34% active; activation factor at 20 µM; AID 1216; P34949; coupled PMI enzyme assay, resazurin fluorescence, 20 min; active compounds read high; 1 = untreated enzyme, 0 = substrate-free blank;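 active means activation factor of 2 or more at 20 µM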
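Material: human phosphomannose isomerase with PGI, G6PDH, diaphorase coupling enzymes; amount: PMI at 15 ng/mL final; also added: Mannose-6-phosphate 1.0 mM (near-saturating) plus 0.22 mM NADP+; incubation: enzyme reaction with compound 20 min at room temperature; signal: resorufin fluorescence (Ex 544/Em 590 nm) from resazurin via diaphorase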
Starred values were filed as active, the others as inactive. Sampled rows, rich in hits. Any-hit rate of the full collection: about 9.6%.

Results for COc1cccc(-c2ccc(C#N)c(SCC(=O)NCCc3cccc(Cl)c3)n2)c1 ?
bCat KO growth: 71; Lmaj promast: -1; PMI activator: 0.9; HCT116 PTEN-null: 73; PMI act hi M6P: 1

What do the screens show for `O=C(CCl)Nc1ccccc1C(=O)c1ccccc1`?
Lmaj promast: 42; PMI activator: 1.1; PMI act hi M6P: 1

What do the screens show for `CC1CCN(CC(O)COCCOc2ccc(Br)cc2)CC1` (stereo unspecified)?
bCat KO growth: 73; Lmaj promast: 82*; PMI activator: 1; HCT116 PTEN-null: 76; PMI act hi M6P: 1

How did CCOc1ccc(N/C=C/C(=O)c2ccccc2)c([N+](=O)[O-])c1 do in these assays?
bCat KO growth: 99; Lmaj promast: 2; PMI activator: 1; HCT116 PTEN-null: 97; PMI act hi M6P: 1

What do the screens show for `CCOC(=O)c1sc2nc(CSc3ccccc3)nc(NCCN(C)C)c2c1C`?
Lmaj promast: 93*; PMI activator: 1.1; PMI act hi M6P: 1.1

What do the screens show for `Cc1cccc2sc(NNC(=O)c3ccc(S(=O)(=O)N4CCc5ccccc5C4)cc3)nc12`?
bCat KO growth: 3.7*; Lmaj promast: 99*; PMI activator: 1.7; HCT116 PTEN-null: 5; PMI act hi M6P: 2.1*

Results for Cc1cc(C)c(S(C)(=O)=O)c(S(=O)(=O)c2ccc(Cl)cc2)n1 ?
bCat KO growth: 81; Lmaj promast: -4; PMI activator: 1; HCT116 PTEN-null: 84; PMI act hi M6P: 1.1

How did Cc1ccc(N(CC(O)CN2CCCC2)S(=O)(=O)c2ccc(C)cc2)cc1 (stereo unspecified) do in these assays?
bCat KO growth: 90; Lmaj promast: 28; PMI activator: 1; HCT116 PTEN-null: 83; PMI act hi M6P: 1

What do the screens show for `Cc1ccc(S(=O)(=O)N2c3ccccc3CC2C)cc1` (stereo unspecified)?
Lmaj promast: 12; PMI activator: 0.9; PMI act hi M6P: 0.9

How did CCOC(=O)c1sc(NC(=O)COC(=O)CNC(=O)C2CCCCC2)c(C(=O)OCC)c1C do in these assays?
bCat KO growth: 88; Lmaj promast: -4; PMI activator: 1; HCT116 PTEN-null: 97; PMI act hi M6P: 0.9

Results for Cc1cc(N2CCN(C)CC2)nc2ccc(NC(=O)c3cccnc3Cl)cc12 ?
bCat KO growth: 79; Lmaj promast: 99*; PMI activator: 1; HCT116 PTEN-null: 80; PMI act hi M6P: 1

Results for COc1nc(Nc2ccc([N+](=O)[O-])cc2)nc(NC(C)C)n1 ?
bCat KO growth: 98; Lmaj promast: 97*; PMI activator: 0.7; HCT116 PTEN-null: 110; PMI act hi M6P: 0.8

What do the screens show for `O=C(Nc1nc(-c2ccccc2)cs1)C1CCCN(S(=O)(=O)c2ccccc2)C1` (stereo unspecified)?
bCat KO growth: 14; Lmaj promast: 45; PMI activator: 0.9; HCT116 PTEN-null: 18; PMI act hi M6P: 1

How did CC[n+]1c(/C=C2\C=C(C)CC(C)C2)sc2ccccc21 (stereo unspecified) do in these assays?
bCat KO growth: 64; Lmaj promast: 100*; PMI activator: 1.2; HCT116 PTEN-null: 60; PMI act hi M6P: 1.9

Results for CCOc1ccccc1NC(=O)CSc1nnc(-c2ccccc2Cl)n1Cc1ccco1 ?
bCat KO growth: 96; Lmaj promast: 51*; PMI activator: 1; HCT116 PTEN-null: 89; PMI act hi M6P: 1

What do the screens show for `O=C(COC(=O)CCCSc1nc2ccccc2[nH]1)Nc1ccc(Cl)cc1`?
bCat KO growth: 99; Lmaj promast: 3; PMI activator: 0.9; HCT116 PTEN-null: 96; PMI act hi M6P: 1

What do the screens show for `CC(C)(Oc1ccc(Cl)cc1)C(=O)N(Cc1ccccc1)c1ccccn1`?
bCat KO growth: 68; Lmaj promast: 87*; PMI activator: 0.8; HCT116 PTEN-null: 62; PMI act hi M6P: 0.9

How did O=C(NC1(C(=O)NC2CCCCC2)CCCCC1)c1ccc2c(c1)OCO2 do in these assays?
bCat KO growth: 84; Lmaj promast: 93*; PMI activator: 1; HCT116 PTEN-null: 81; PMI act hi M6P: 1

Results for N#Cc1c(C(F)(F)F)cc(-c2ccccc2Cl)[nH]c1=O ?
bCat KO growth: 84; Lmaj promast: -2; PMI activator: 0.9; HCT116 PTEN-null: 85; PMI act hi M6P: 0.9

Results for COCCCNc1nc2ccccc2nc1NS(=O)(=O)c1ccccc1 ?
Lmaj promast: 12; PMI activator: 1.1; PMI act hi M6P: 1.1

How did CCOc1ccccc1N(C(=O)c1ccco1)C(C(=O)NC1CCCC1)c1cccnc1 (stereo unspecified) do in these assays?
bCat KO growth: 68; Lmaj promast: -1; PMI activator: 0.9; HCT116 PTEN-null: 74; PMI act hi M6P: 1

How did O=C(NCCc1cn2ccccc2n1)c1cc(COc2c(F)cccc2F)on1 do in these assays?
Lmaj promast: 52*

Results for CCOC(=O)c1ccc(Oc2ccc(C(F)(F)F)cn2)cc1 ?
Lmaj promast: -6; PMI activator: 1; PMI act hi M6P: 1.1

What do the screens show for `CCCCCN1CSC(=S)N(Cc2ccccc2)C1`?
bCat KO growth: 5.6*; Lmaj promast: 32; PMI activator: 0.9; HCT116 PTEN-null: 3.3*; PMI act hi M6P: 0.9

Results for CN1C2CCC1/C(=C\c1ccccc1)C(=O)/C2=C\c1ccccc1 ?
bCat KO growth: 8; Lmaj promast: 94*; PMI activator: 1; HCT116 PTEN-null: 8; PMI act hi M6P: 1.1

How did Fc1cccc(CN2CCN(Cc3nc(CCc4ccccc4)no3)CC2)c1 do in these assays?
Lmaj promast: 79*; PMI activator: 0.8; PMI act hi M6P: 0.9

What do the screens show for `Oc1c(C(c2ccc(Cl)cc2)N2CCCC2)cc(Cl)c2cccnc12` (stereo unspecified)?
Lmaj promast: 96*; PMI activator: 0.9; PMI act hi M6P: 0.6

Results for CCn1c(/C=C\c2ccccc2C)nc2ccccc2c1=O ?
Lmaj promast: 21; PMI activator: 1; PMI act hi M6P: 1.1

What do the screens show for `O=[N+]([O-])/C(C(Cl)=C(Cl)Cl)=C(\Sc1ccccc1)N1CCCCC1`?
Lmaj promast: 18; PMI activator: 0.8; PMI act hi M6P: 0.9

How did Cc1ccc(S(=O)(=O)N(C(=O)c2ccncc2)c2ccc(OC(=O)c3ccncc3)cc2)c(C)c1 do in these assays?
bCat KO growth: 87; Lmaj promast: 76*; PMI activator: 0.9; HCT116 PTEN-null: 87; PMI act hi M6P: 1

Results for O=C(NC1CCCC1)c1ncn[nH]1 ?
bCat KO growth: 93; Lmaj promast: -6; PMI activator: 1; HCT116 PTEN-null: 94; PMI act hi M6P: 0.9
